# In ChEMBL document CHEMBL3351470, “Synthesis and Structure-Activity Relationships of α-Amino-γ-lactone Ketolides: A Novel Class of Macrolide Antibiotics” (2014):
# Assays:
# Assay type in all cases: functional
# Staphylococcus aureus [1] = assay: Antibacterial activity against erythromycin-susceptible Staphylococcus aureus by agar microdilution method
# In short: (§1)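 Strains from an in-house culture collection (Pliva Research Institute). MIC determined by agar microdilution following NCCLS standards and reported in μg/mL. Erythromycin-susceptible strains are listed as Ery-S; the panel also includes inducibly resistant (iMLS), constitutively resistant (MLSB) and efflux-resistant (M) strains.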
# Staphylococcus aureus [2] = assay: Antibacterial activity against macrolide lincosamide- streptogramin B inducibly-resistant Staphylococcus aureus by agar microdilution method
# In short: (§2)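 Agar microdilution MIC following NCCLS standards; strains taken from the Pliva Research Institute culture collection. Panel grouped by phenotype: erythromycin-susceptible, inducibly MLS-resistant (iMLS), constitutively MLSB-resistant and efflux-resistant (M). Azithromycin, telithromycin and cethromycin tested alongside as references. MIC reported in μg/mL.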
# Staphylococcus aureus [3] = assay: Antibacterial activity against macrolide lincosamide- streptogramin B-resistant Staphylococcus aureus by agar microdilution method; in short: as §2
# Streptococcus pneumoniae [4] = assay: Antibacterial activity against erythromycin-susceptible Streptococcus pneumoniae by agar microdilution method; in short: as §1
# Streptococcus pneumoniae [5] = assay: Antibacterial activity against macrolide lincosamide- streptogramin B inducibly-resistant Streptococcus pneumoniae by agar microdilution method; in short: as §2
# Streptococcus pneumoniae [6] = assay: Antibacterial activity against efflux-resistant Streptococcus pneumoniae by agar microdilution method; in short: as §2
# Streptococcus pyogenes [7] = assay: Antibacterial activity against erythromycin-susceptible Streptococcus pyogenes by agar microdilution method; in short: as §1
# Streptococcus pyogenes [8] = assay: Antibacterial activity against macrolide lincosamide- streptogramin B inducibly-resistant Streptococcus pyogenes by agar microdilution method; in short: as §2
# Streptococcus pyogenes [9] = assay: Antibacterial activity against efflux-resistant Streptococcus pyogenes by agar microdilution method; in short: as §2
# Haemophilus influenzae = assay: Antibacterial activity against Haemophilus influenzae by agar microdilution method; in short: as §1
SMILES,MIC (Staphylococcus aureus [1]),MIC (Staphylococcus aureus [2]),MIC (Staphylococcus aureus [3]),MIC (Streptococcus pneumoniae [4]),MIC (Streptococcus pneumoniae [5]),MIC (Streptococcus pneumoniae [6]),MIC (Streptococcus pyogenes [7]),MIC (Streptococcus pyogenes [8]),MIC (Streptococcus pyogenes [9]),MIC (Haemophilus influenzae)
CC[C@H]1OC(=O)[C@H](C)C(=O)[C@H](C)[C@@H](O[C@@H]2O[C@H](C)C[C@H](N(C)C)[C@H]2O)[C@](C)(OC)C[C@@H](C)C(=O)[C@H](C)[C@H]2C(N)C(=O)O[C@@]21C (stereo not given in full),1 µg/mL,32 µg/mL,> 64 µg/mL,≤ 0.125 µg/mL,> 64 µg/mL,8 µg/mL,2 µg/mL,> 64 µg/mL,8 µg/mL,> 64 µg/mL
CC[C@H]1OC(=O)[C@H](C)C(=O)[C@H](C)[C@@H](O[C@@H]2O[C@H](C)C[C@H](N(C)C)[C@H]2O)[C@](C)(OC)C[C@@H](C)C(=O)[C@H](C)[C@H]2C(NC(=O)CCc3ccccc3)C(=O)O[C@@]21C (stereo not given in full),4 µg/mL,8 µg/mL,> 64 µg/mL,≤ 0.125 µg/mL,16 µg/mL,4 µg/mL,0.5 µg/mL,16 µg/mL,8 µg/mL,16 µg/mL
CC[C@H]1OC(=O)[C@H](C)C(=O)[C@H](C)[C@@H](O[C@@H]2O[C@H](C)C[C@H](N(C)C)[C@H]2O)[C@](C)(OC)C[C@@H](C)C(=O)[C@H](C)[C@H]2C(NC(=O)CCc3ccncc3)C(=O)O[C@@]21C (stereo not given in full),4 µg/mL,8 µg/mL,> 64 µg/mL,≤ 0.125 µg/mL,16 µg/mL,8 µg/mL,≤ 0.125 µg/mL,2 µg/mL,2 µg/mL,2 µg/mL
CC[C@H]1OC(=O)[C@H](C)C(=O)[C@H](C)[C@@H](O[C@@H]2O[C@H](C)C[C@H](N(C)C)[C@H]2O)[C@](C)(OC)C[C@@H](C)C(=O)[C@H](C)[C@H]2C(NC(=O)CCc3cccnc3)C(=O)O[C@@]21C (stereo not given in full),2 µg/mL,4 µg/mL,> 64 µg/mL,≤ 0.125 µg/mL,4 µg/mL,2 µg/mL,≤ 0.125 µg/mL,4 µg/mL,2 µg/mL,8 µg/mL
CC[C@H]1OC(=O)[C@H](C)C(=O)[C@H](C)[C@@H](O[C@@H]2O[C@H](C)C[C@H](N(C)C)[C@H]2O)[C@](C)(OC)C[C@@H](C)C(=O)[C@H](C)[C@H]2C(NC(=O)CCc3ccccn3)C(=O)O[C@@]21C (stereo not given in full),4 µg/mL,4 µg/mL,> 64 µg/mL,≤ 0.125 µg/mL,2 µg/mL,2 µg/mL,≤ 0.125 µg/mL,32 µg/mL,4 µg/mL,16 µg/mL
CC[C@H]1OC(=O)[C@H](C)C(=O)[C@H](C)[C@@H](O[C@@H]2O[C@H](C)C[C@H](N(C)C)[C@H]2O)[C@](C)(OC)C[C@@H](C)C(=O)[C@H](C)[C@H]2C(NC(=O)CCc3ccc4ccccc4c3)C(=O)O[C@@]21C (stereo not given in full),1 µg/mL,1 µg/mL,> 64 µg/mL,≤ 0.125 µg/mL,2 µg/mL,2 µg/mL,≤ 0.125 µg/mL,4 µg/mL,8 µg/mL,2 µg/mL
CC[C@H]1OC(=O)[C@H](C)C(=O)[C@H](C)[C@@H](O[C@@H]2O[C@H](C)C[C@H](N(C)C)[C@H]2O)[C@](C)(OC)C[C@@H](C)C(=O)[C@H](C)[C@H]2C(NC(=O)CCc3cnc4ccccc4c3)C(=O)O[C@@]21C (stereo not given in full),1 µg/mL,1 µg/mL,> 64 µg/mL,≤ 0.125 µg/mL,1 µg/mL,0.5 µg/mL,≤ 0.125 µg/mL,1 µg/mL,2 µg/mL,4 µg/mL
CC[C@H]1OC(=O)[C@H](C)C(=O)[C@H](C)[C@@H](O[C@@H]2O[C@H](C)C[C@H](N(C)C)[C@H]2O)[C@](C)(OC)C[C@@H](C)C(=O)[C@H](C)[C@H]2C(NC(=O)CCc3cnc4c(OC)cccc4c3)C(=O)O[C@@]21C (stereo not given in full),0.5 µg/mL,1 µg/mL,> 64 µg/mL,≤ 0.125 µg/mL,0.25 µg/mL,0.25 µg/mL,≤ 0.125 µg/mL,0.5 µg/mL,0.25 µg/mL,1 µg/mL
CC[C@H]1OC(=O)[C@H](C)C(=O)[C@H](C)[C@@H](O[C@@H]2O[C@H](C)C[C@H](N(C)C)[C@H]2O)[C@](C)(OC)C[C@@H](C)C(=O)[C@H](C)[C@H]2C(NC(=O)CCc3cnc4ccc(OC)cc4c3)C(=O)O[C@@]21C (stereo not given in full),2 µg/mL,1 µg/mL,> 64 µg/mL,≤ 0.125 µg/mL,0.5 µg/mL,0.5 µg/mL,≤ 0.125 µg/mL,0.25 µg/mL,0.5 µg/mL,1 µg/mL
